# Screens from PubChem BioAssay.
# PvdQ inh: P. aeruginosa PvdQ acylase inhibition. inhibition, % at 10 µM. purified PvdQ acylase, fluorescence plate reader. 0.063% of 340,000 active; in the data active = inhibition above about 30%, passing the limit was not always enough;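 also: 0% = vehicle neutral wells and 100% = reference inhibitor wells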
# CAL PDZ FP-1: inhibitors of human CAL PDZ peptide binding | Q9HD26 | purified CAL PDZ, TMR-peptide fluorescence polarization, 1 h | inhibition, % at 20 µM | 0.02% of 330,000 active;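 active = highest replicate inhibition of at least 40%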;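 also: plate controls were DMSO neutral control wells for no effect and unlabeled competitor peptide control wells for full effect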
#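 Control set: unlabelled peptide and DMSO controls / Material: purified CerCALP PDZ construct / Timing: 1 h incubation at room temperature before polarization reading / Doses: 20 µM, one dose / Detection: fluorescence polarization (mP)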
# CAL PDZ FP-2: blocks peptide binding to the human CAL PDZ domain; 0.92% of 300,000 active; purified CAL PDZ, TMR-peptide fluorescence polarization, 1 h; inhibition, % at 24.9 µM;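 active = mean inhibition of at least 30% with at least half of replicates also reaching 30%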;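 also: 0% = DMSO neutral control and 100% = excess unlabeled competitor peptide PRC23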
# miR-122 sensor: inhibitors of miR-122 in Huh7 cells | activation (reporter increase), % at 12.5 µM | 0.3% of 340,000 active | Huh7 miR-122 Renilla luciferase sensor, 48 h; neutral wells = 0, positive control = 100;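 active = mean replicate activation score at least 90 and every replicate individually at or above 90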;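 also: higher luciferase means less miR-122 activity so hits act as miR-122 inhibitors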
# miR-27b select: miR-27b effect in Huh7 as miR-122 inhibitor selectivity check. relative miR-27b level (unnormalised ratio), ratio at 35 µM. shares compounds with miR-122 sensor. Huh7 miR-27b levels, qRT-PCR, 48 h. 35 tested, under 10 active;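 active = compounds lowering miR-27b whose fitted half-maximal dose is at most twice their top tested dose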
# An asterisk follows results filed as active; · = no result shown; [ ] = another dose, or the depositor's remark. An excerpt weighted towards active compounds, which were near 0.95% of everything screened.
SMILES,PvdQ inh,CAL PDZ FP-1,CAL PDZ FP-2,miR-122 sensor,others
COc1ccc(C)cc1NS(=O)(=O)c1ccc2c(c1)N(C)CCO2,0,-2,-2,149*,miR-27b select=1.2
CCOC(=O)c1ccc(N2Cc3ccccc3C2=NC(=O)c2cccc([N+](=O)[O-])c2)cc1,45*,-3,-1,·,
Cc1cc(C(C)(C)C)cc(S(=O)(=O)NCCO)c1C,-13,-2,-6,93*,miR-27b select=0.94
O=C(CCSc1nnc(-c2ccco2)o1)Nc1ccccc1,-13,·,-7,-4,
CCn1cc(CNc2nc3nonc3nc2N2CCCCC2)cn1,-11,-1,72*,-4,
COc1cccc(OC)c1C(=O)NCCOc1cc(C)cc(C)c1,-21,0,-5,-2,
O=C(NCc1nnc(SCC(=O)N2CCCC2)o1)c1c(F)cccc1Cl,-15,-3,-4,4,
CCOc1cc(N2CCOCC2)c(OCC)cc1NC(=O)COC(=O)c1cc(C)cc(C)c1,3,0,-6,·,
CCOc1ccccc1N1CCN(C(=O)c2cc3ccccc3cc2OC)CC1,-14,0,3,130*,
Cc1cccc(NS(=O)(=O)c2cc3c(cc2C)NC(=O)CO3)c1,7,-1,·,107*,miR-27b select=0.69
CC[C@@H]1CN(C)[C@H]2Cc3c([nH]c4ccccc34)C(=O)C[C@@H]1[C@@H]2C(=O)OC,2,0,3,-2,
O=C(CN1CCCCC1)N=Nc1c(O)[nH]c2ccccc12,-8,-1,41*,·,
Cc1ccc(NC(=O)COc2ccccc2C(=O)NCCc2ccccc2)cc1,-8,3,72*,12,
CCSc1ccc(-c2cccc([N+](=O)[O-])c2)nn1,48*,0,4,1,
C[C@@H]1CN([C@@H](C)CO)S(=O)(=O)c2ccc(C#Cc3ccccc3)cc2O[C@@H]1CN(C)CC1CC1,·,·,·,1[16.7 µM],
O=C(CSc1nnnn1-c1ccccc1)CSc1nnnn1-c1ccccc1,2,-1,-3,-9,
Cc1ccc(NC(=O)CN(C)S(=O)(=O)c2cccc3cccnc23)cc1,-9,-1,·,0,
COc1cc(C2C(C#N)=C(SC)NC3=C2C(=O)CCC3)ccc1O (stereo not given),-14,-1,89*,-27,
COc1ccccc1CC1CC(=O)N(c2cccc(Cl)c2C)C1=O (stereo not given),2,0,-1,·,
CCOCCCNC(=O)c1ccc(OC(C)=O)cc1,-9,-1,37*,-3,
CCOC(=O)C1(Cc2ccc(OC)cc2)CCN(C(=O)CCc2cnccn2)CC1,-8,0,76*,-3,
Cn1nnnc1SCC(=O)NCc1cccs1,-5,-1,53*,-3,
Cc1cc(C)c(C)c(S(=O)(=O)NC2CCCCC2)c1C,-10,-1,·,93*,miR-27b select=0.68
C/C=C/c1ccc2c(c1)O[C@H](CN(C)S(=O)(=O)c1ccc(F)cc1)[C@H](C)CN([C@@H](C)CO)S2(=O)=O,·,·,·,11[16.7 µM],
Cc1ccc(S(=O)(=O)Nc2ccc3c4c(cccc24)CC3)c(C)c1,-8,-1,-6,198*,miR-27b select=0.65
SMILES,PvdQ inh,CAL PDZ FP-1,CAL PDZ FP-2,miR-122 sensor,others
COc1cc(C)c(C(C)C)cc1S(=O)(=O)n1cnc(C)c1,-10,-1,·,152*,miR-27b select=0.91
Cc1ccc(-n2c(Cc3cccn3C)nnc2SCC(=O)NCc2ccco2)cc1,-1,-2,-5,-4,
CCc1nnc(NS(=O)(=O)c2ccc(N)cc2)s1,-9,0,-1,2,
CC(C)CCn1c(N2CCC(C(N)=O)CC2)nc2c1c(=O)[nH]c(=O)n2C,-11,·,42*,5,
O=[N+]([O-])c1cccc2ccc(/C=C/c3ccc(Cl)cc3)nc12,12,0,1,·,
O=c1c(Br)c(Br)cnn1-c1ccccc1,-1,-1,32*,·,
CNC(=O)COC(=O)c1cc(SC)ccc1Cl,-7,5,-6,·,
COc1ccc(/C=N/NC(=O)COc2ccccc2-c2ccccc2)cc1,-12,-2,-2,129*,
Cc1cc(C)nc(Nc2ccccc2Br)n1,10,-3,14,-12,
CC(C)c1ccc(S(=O)(=O)c2nnn3c2nc(N2CCCCC2)c2ccccc23)cc1,-2,0,-6,·,
Cc1ccc(C)c(NC(=O)CSc2nnc(CSc3nc(C)cc(C)n3)n2Cc2ccco2)c1,5,0,-1,119*,
O=C(CSCc1ccccc1Br)Nc1ccccc1,-3,-2,-1,-3,
Cc1ccc(C)c(NS(=O)(=O)c2ccc3oc(=O)ccc3c2)c1,-20,-1,-4,29,
O=C(COc1ccc(Br)cc1)Nc1cc(S(=O)(=O)N2CCCCC2)ccc1N1CCCCC1,-11,0,·,·,
COc1ccc(CCNc2nc(-c3ccccn3)cs2)cc1OC,-18,-2,49*,9,
CC(=O)N(C)c1ccc(NC(=O)Cc2cccc3ccccc23)cc1,-1,-2,-5,6,
COc1ccc(CN2CCC(Oc3ccc(C(=O)N4CCCC4)cc3)CC2)c(F)c1,-5,0,128*,-10,
CN(C)CCC(C(=O)c1ccccc1)c1ccncc1 (stereo not given),-9,0,-3,3,
O=C(CSc1ccc(-c2cccc([N+](=O)[O-])c2)nn1)N1CCCC1,-15,·,65*,·,
c1ccc(-n2nnnc2-c2cccc3ccccc23)cc1,6,-1,·,116*,
CN1C(=O)c2cccc3c(S(=O)(=O)NCCc4ccccc4)ccc1c23,-9,-1,·,117*,miR-27b select=0.64
Cc1cccc(-n2ncc3c2CCCC3NC(=O)CCCN2CCCCC2=O)c1C (stereo not given),-2,-1,2,-5,
COc1ccc2c(c1)cc1c(=O)n(CC(=O)NCCCOC(C)C)nc(C)n12,-12,0,-4,-3,
O=C(Nc1ccc(N2CCOCC2)c(S(=O)(=O)Nc2cc(Cl)ccc2Cl)c1)c1cccnc1,-1,0,-7,325*,miR-27b select=0.99
O=C(c1cccs1)N1CCN(c2ncc(C(F)(F)F)cc2Cl)CC1,-5,-2,5,-2,
SMILES,PvdQ inh,CAL PDZ FP-1,CAL PDZ FP-2,miR-122 sensor,others
COC(=O)C1=C(C)NC2=C(C(=O)CC(c3cccs3)C2)C1c1ccsc1 (stereo not given),-5,-2,-2,16,
CC(C(=O)NCC1CCCO1)N1C(=O)C2C3CC(C(Br)C3Br)C2C1=O (stereo not given),-13,1,109*,-2,
CCONC(=O)Nc1ccccc1[N+](=O)[O-],-3,-2,-4,·,
Cc1ccc(C)c(S(=O)(=O)Nc2ccc3cn[nH]c3c2)c1,4,1,-5,153*,miR-27b select=1.3
Nc1c(S(=O)(=O)c2cccs2)c2nc3ccccc3nc2n1Cc1ccccc1,1,-1,·,321*,miR-27b select=0.43
COc1cc(C2Sc3ccccc3NC3=C2C(=O)OC3)cc(OC)c1OC (stereo not given),-3,-1,9,-1,
